From ChEMBL document CHEMBL1126849, “Synthesis of A-ring fluorinated derivatives of (17 alpha,20E/Z)-[125I]iodovinylestradiols: effect on receptor binding and receptor-mediated target tissue uptake” (J Med Chem, 1993)

Tested on: Rattus norvegicus
Experiment: Biodistribution in blood of immature femalee rat after 1 hr administration of 3 micro Ci (111 kBq) in the presence of (+E2)
Type: ADME, organism-based
Conditions: in vivo
Summary of the method: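 Immature female Long Evans rats (21–24 days, 45–70 g), unanesthetized in retention cages, given 3 µCi (111 kBq) 125I-labeled steroid i.v. via lateral tail vein. Vehicle was ethanol diluted in saline containing 1% Tween-80, giving 9% ethanol final. The blocking group received 60 µg unlabeled estradiol co-injected. Rats were killed under ether by axillary bleeding, and tissues were KCl-washed and gamma-counted. Data are %ID/g, mean ± SE, n=3–5.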

- ID/g: 0.81%
SMILES: CO[C@H]1C[C@@]2(C)[C@@H](CC[C@@]2(O)/C=C\I)[C@@H]2CCc3c(ccc(O)c3F)[C@H]21
